Assay results taken from ChEMBL document CHEMBL4390648, “Chemical synthesis, crystal structure, versatile evaluation of their biological activities and molecular simulations of novel pyrithiobac derivatives” (Eur J Med Chem, 2019).
≈ marks a conversion by molar mass, not a printed value. Calls of active or inactive are those of the source. The rule behind the calls is not given here.

Columns and labels:
[1] = test system: Candida albicans; assay: Antifungal activity against Candida albicans isolate g5 grown in RPMI 1640 medium incubated for 24 hrs by microdilution method; assay type: functional; conditions: isolate g5, 24 h
In short: (§1)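 C. albicans standard strain SC5314 and clinical isolates g5 and 17# tested by broth microdilution in YNB or RPMI 1640 medium. Plates incubated at 35 °C for up to 72 h, with visual readings taken at 24 h. MIC taken as the lowest concentration preventing visible growth.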

[2] = test system: Digitaria adscendens; assay: Pre-emergence herbicidal activity against Digitaria adscendens assessed as reduction in growth at 300g/ha measured after 24 days by green house pot method relative to control; assay type: functional; conditions: 576 h
[3] = test system: Brassica rapa subsp. oleifera; assay: Herbicidal activity against Brassica campestris L assessed as inhibition of rape root growth at 100 mg/l root growth incubated for 48 hrs relative to control; assay type: functional
In short: (§2)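 Rape seeds soaked in distilled water for 4 h, then placed on filter paper wetted with inhibitor solution, 15 seeds per 6-cm dish. Germinated in the dark at 28 °C for 48 h. Mean length of 10 roots per plate measured.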

[4] = test system: Candida albicans; assay: Antifungal activity against Candida albicans SC5314 grown in RPMI 1640 medium incubated for 24 hrs by microdilution method; assay type: functional; conditions: SC5314, 24 h; in short: as §1
[5] = test system: Amaranthus retroflexus; assay: Pre-emergence herbicidal activity against Amaranthus retroflexus assessed as reduction in growth at 300g/ha measured after 24 days by green house pot method relative to control; assay type: functional; conditions: 576 h
[6] = test system: Candida albicans; assay: Inhibition of Candida albicans AHAS catalytic subunit at 100 uM using pyruvate as substrate measured after 30 mins by colorimetric method relative to control
In short: (§3)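 Colorimetric assay in 50 mM potassium phosphate pH 7.0 with 50 mM pyruvate, 1 mM thiamine diphosphate, 10 mM MgCl2 and 10 μM FAD. Incubated 30 min at 37 °C for plant AHAS and 30 °C for fungal AHAS. Acetolactate formed was then quantified.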

[7] = test system: Ceratobasidium cereale; assay: Antifungal activity against Rhizoctonia cerealis assessed as reduction in growth at 50 mg/l by mycelium growth rate method relative to control; assay type: functional
In short: (§4)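 Mycelium growth rate method against S. sclerotiorum, P. capsici, P. piricola, R. cerealis, W. anthracnose and R. bakanae. Each compound tested at 50 mg/L, with chlorothalonil and PTB as controls. Relative inhibitory ratio (%) calculated from mycelial growth.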

[8] = test system: Phytophthora capsici; assay: Antifungal activity against Phytophthora capsici assessed as reduction in growth at 50 mg/l by mycelium growth rate method relative to control; assay type: functional; in short: as §4
[9] = test system: Arabidopsis thaliana; assay: Inhibition of Arabidopsis thaliana AHAS catalytic subunit using pyruvate as substrate at 100 uM measured after 30 mins by colorimetric method relative to control; in short: as §3
[10] = test system: Severe acute respiratory syndrome-related coronavirus; assay: Inhibition of SARS coronavirus M protease using AVLQSGFRKK as substrate at 20 uM by FRET assay relative to control
In short: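 Purified SARS-CoV Mpro assayed by FRET. Protein, compound and substrate were preheated at 37 °C and oscillated. Fluorescence (ex 320/em 405 nm) was read every 5 s for 200 reads.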

[11] = test system: Candida albicans; assay: Antifungal activity against Candida albicans isolate 17 grown in RPMI 1640 medium incubated for 24 hrs by microdilution method; assay type: functional; conditions: isolate 17, 24 h; in short: as §1
[12] = test system: Brassica rapa subsp. oleifera; assay: Herbicidal activity against Brassica campestris L assessed as inhibition of rape root growth at 10 mg/l root growth incubated for 48 hrs relative to control; assay type: functional; in short: as §2
[13] = test system: Brassica rapa subsp. oleifera; assay: Post-emergence herbicidal activity against Brassica campestris assessed as reduction in growth at 300g/ha measured after 24 days by green house pot method relative to control; assay type: functional; conditions: 576 h
[14] = test system: Echinochloa crus-galli; assay: Pre-emergence herbicidal activity against Echinochloa crus-galli assessed as reduction in growth at 300g/ha measured after 24 days by green house pot method relative to control; assay type: functional; conditions: 576 h
[15] = test system: Candida albicans; assay: Antifungal activity against Candida albicans isolate g5 grown in YNB medium incubated for 24 hrs by microdilution method; assay type: functional; conditions: isolate g5, 24 h; in short: as §1
[16] = test system: Ceratobasidium cereale; assay: Antifungal activity against Rhizoctonia cerealis assessed as reduction in growth mycelium growth rate method relative to control; assay type: functional, organism-based
In short: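 EC50 against R. cerealis derived from mycelium growth-rate inhibition over a concentration series, using a probit fit: Probit = m(log10[I] − log10[EC50]) + 5.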

[17] = test system: Brassica rapa subsp. oleifera; assay: Pre-emergence herbicidal activity against Brassica campestris assessed as reduction in growth at 300g/ha measured after 24 days green house pot method relative to control; assay type: functional; conditions: 576 h
[18] = test system: Echinochloa crus-galli; assay: Post-emergence herbicidal activity against Echinochloa crus-galli assessed as reduction in growth at 300g/ha measured after 24 days by green house pot method relative to control; assay type: functional; conditions: 576 h
[19] = test system: Candida albicans; assay: Inhibition of Candida albicans AHAS catalytic subunit at 10 uM using pyruvate as substrate measured after 30 mins by colorimetric method relative to control; in short: as §3
[20] = test system: Botryosphaeria berengeriana; assay: Antifungal activity against Physalospora pyricola assessed as reduction in growth at 50 mg/l by mycelium growth rate method relative to control; assay type: functional; in short: as §4
[21] = test system: Arabidopsis thaliana; assay: Inhibition of Arabidopsis thaliana AHAS catalytic subunit using pyruvate as substrate at 10 uM measured after 30 mins by colorimetric method relative to control; in short: as §3
[22] = test system: Candida albicans; assay: Antifungal activity against Candida albicans SC5314 grown in YNB medium incubated for 24 hrs by microdilution method; assay type: functional; conditions: SC5314, 24 h; in short: as §1
[23] = test system: Candida albicans; assay: Antifungal activity against Candida albicans isolate 17 grown in YNB medium incubated for 24 hrs by microdilution method; assay type: functional; conditions: isolate 17, 24 h; in short: as §1
[24] = test system: Fusarium fujikuroi; assay: Antifungal activity against Gibberella fujikuroi assessed as reduction in growth at 50 mg/l by mycelium growth rate method relative to control; assay type: functional; in short: as §4
[25] = test system: Colletotrichum; assay: Antifungal activity against Colletotrichum (W. anthracnose) assessed as reduction in growth at 50 mg/l by mycelium growth rate method relative to control; assay type: functional; in short: as §4
[26] = test system: Sclerotinia sclerotiorum; assay: Antifungal activity against Sclerotinia sclerotiorum assessed as reduction in growth at 50 mg/l by mycelium growth rate method relative to control; assay type: functional; in short: as §4
[27] = test system: Digitaria adscendens; assay: Post-emergence herbicidal activity against Digitaria adscendens assessed as reduction in growth at 300g/ha measured after 24 days by based green house pot method relative to control; assay type: functional; conditions: 576 h
[28] = test system: Amaranthus retroflexus; assay: Post-emergence herbicidal activity against Amaranthus retroflexus assessed as reduction in growth at 300g/ha measured after 24 days by green house pot method relative to control; assay type: functional; conditions: 576 h
[29] = test system: Tobacco mosaic virus; assay: Antiviral activity against Tobacco mosaic virus inoculated in Nicotiana tabacum leaves assessed as passivation by measuring local lesion numbers at 500 mg/l pre-incubated with virus for 30 mins followed by inoculation and measured up to 4 days; assay type: functional
In short: (§5)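 Passivation assay: TMV mixed with an equal volume of compound solution for 30 min, then rubbed onto the left half of N. tabacum L. leaves. The right half received virus mixed with solvent as control. Local lesions counted 3–4 days after inoculation. Compounds tested at 500 or 100 mg/L.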

[30] = test system: Tobacco mosaic virus; assay: Antiviral activity against Tobacco mosaic virus inoculated in Nicotiana tabacum leaves assessed as passivation by measuring local lesion numbers at 100 mg/l pre-incubated with virus for 30 mins followed by inoculation and measured up to 4 days; assay type: functional; in short: as §5
[31] = Inhibition of SARS coronavirus M protease using AVLQSGFRKK as substrate by FRET assay; set-up: species or system Severe acute respiratory syndrome-related coronavirus
In short: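 Purified SARS-CoV Mpro assayed by FRET. Protein, compound and substrate were preheated at 37 °C and oscillated. Fluorescence (ex 320/em 405 nm) was read every 5 s for 200 reads. IC50 from V0/V = 1+[I]/IC50.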

[32] = Cytotoxicity against HEK293T cells assessed as reduction in cell growth incubated for 48 hrs by MTT assay; assay type: cell-based, HEK-293T; conditions: human
In short: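 293T cells in logarithmic phase seeded at 12000 cells/well overnight, then exposed to a range of compound concentrations for 48 h. MTT added for a further 4 h, formazan dissolved in DMSO, and OD570 read. CC50 is the concentration reducing viability by 50%.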

[33] = test system: Mythimna separata; assay: Insecticidal activity against Mythimna separata assessed as larval mortality at 600 mg/l by leaf-dip method; assay type: functional
[34] = test system: SARS coronavirus M protease; assay: Selectivity index, ratio of CC50 for HEK293T cells to IC50 for SARS coronavirus M protease; assay type: toxicity; conditions: human, read-out: Ratio CC50/IC50
In short: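 Medium discarded, DMSO added, OD570 read; CC50 is the concentration cutting viability by 50%. IC50 from the 37 °C Mpro FRET assay (ex 320/em 405 nm) via V0/V = 1+[I]/IC50.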

| Structure (SMILES) | MIC [1] | inhibition (INH) [3] | MIC [4] | inhibition [6] | inhibition at 50 µg/mL [7] | inhibition at 50 µg/mL [8] | inhibition [9] | inhibition [10] | MIC [11] | inhibition (INH) [12] | MIC [15] | inhibition [19] | inhibition at 50 µg/mL [20] | inhibition [21] | MIC [22] | MIC [23] | inhibition at 50 µg/mL [24] | inhibition at 50 µg/mL [25] | inhibition at 50 µg/mL [26] | inhibition at 500 µg/mL [29] | further results |
| --- | --- | --- | --- | --- | --- | --- | --- | --- | --- | --- | --- | --- | --- | --- | --- | --- | --- | --- | --- | --- | --- |
| COc1cc(OC)nc(Sc2cccc(Cl)c2C(=O)O)n1 [PYRITHIOBAC] | > 100 µg/mL | 97% | > 100 µg/mL | 40% | 86.9% | 44.7% | 100% | 12.2% | > 100 µg/mL | 90.2% | > 100 µg/mL | 20% | 60.3% | 96% | > 100 µg/mL | > 100 µg/mL | 12.6% | 45.3% | 64.8% | – | inhibition at 300 g/ha [2]: 63.8%; inhibition at 300 g/ha [5]: 96.3%; inhibition at 300 g/ha [13]: 92.3%; inhibition at 300 g/ha [14]: 63.4%; EC50 [16]: 15.4 µg/mL (≈ 47.1 µM); inhibition at 300 g/ha [17]: 95.2%; inhibition at 300 g/ha [18]: 59.5%; inhibition at 300 g/ha [27]: 36.6%; inhibition at 300 g/ha [28]: 61.2% |
| COc1cc(OC)nc(Sc2ccc(F)cc2C(=O)O)n1 | 100 µg/mL (≈ 322 µM) | 86% | 100 µg/mL (≈ 322 µM) | 97.7% | – | – | 100% | – | 25 µg/mL (≈ 80.6 µM) | 72% | 25 µg/mL (≈ 80.6 µM) | 73.7% | – | 70.1% | 25 µg/mL (≈ 80.6 µM) | 3.12 µg/mL (≈ 10.1 µM) | – | – | – | 47% | inhibition at 300 g/ha [2]: 0%; inhibition at 300 g/ha [5]: 61.1%; inhibition at 300 g/ha [13]: 75.8%; inhibition at 300 g/ha [14]: 13.8%; inhibition at 100 µg/mL [30]: 11.4%; inhibition at 300 g/ha [17]: 85.2%; inhibition at 300 g/ha [18]: 24.3%; inhibition at 300 g/ha [27]: 33%; inhibition at 300 g/ha [28]: 50.6% |
| COc1nc(OC)nc(Sc2ccc(F)cc2C#N)n1 | 100 µg/mL (≈ 342 µM) | 60.3% | 100 µg/mL (≈ 342 µM) | 85.1% | 57.1% | 25% | 71.2% | 100% | 100 µg/mL (≈ 342 µM) | 4.6% | 50 µg/mL (≈ 171 µM) | 36.4% | 75% | 59.2% | 50 µg/mL (≈ 171 µM) | 25 µg/mL (≈ 85.5 µM) | 33.3% | 40.5% | 33.3% | 26.4% | IC50 [31]: 4.47 µM; CC50 at 48 h [32]: > 200 µM; mortality at 600 µg/mL [33]: 20%; inhibition [30]: inactive; selectivity ratio [34]: 44.5 |
| COc1nc(OC)nc(Sc2ccc(Br)cc2C#N)n1 | > 100 µg/mL | 14% | > 100 µg/mL | 81.1% | 66.7% | 8.3% | 85.5% | 100% | > 100 µg/mL | 0% | > 100 µg/mL | 37.4% | 70.3% | 57.3% | > 100 µg/mL | > 100 µg/mL | 30.3% | 21.4% | 19.4% | 0% | IC50 [31]: 4.54 µM; CC50 at 48 h [32]: 53.5 µM; mortality at 600 µg/mL [33]: 20%; inhibition [30]: inactive |
